This sample holds only a part of the variants without activity.
B1: tRNA (parent)
chain: GUUCCGUUGGCGUAAUGGUAACGCGUCUCCCUCCUAAGGAGAAGACUGCGGGUUCGAGUCCCGUACGGAACG

Variants of: B1
Assay: yeast fitness relative to wild type (ratio to wild type); higher = fitter; tRNA-Arg(CCU), competitive growth, 37 C, YPD
How it was run: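 The tRNA-Arg(CCU) gene variants were made by chemical synthesis with a 3% per-site mutation rate at 69 sites and inserted at the native genomic locus of Saccharomyces cerevisiae. After pooling, the strains were competed in YPD at 37°C for 24 hours in six parallel replicates. Gene amplicons from the start population and each end population were read by 100-nucleotide paired-end sequencing, and Darwinian fitness relative to wild type was taken from genotype frequency changes. Genotypes needed ≥ 100 starting reads, and estimates < 0.5 were set to 0.5.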

Variant | yeast fitness
GUUCCGUUAGCGUAAUGCUAACGCGUCUCCCUCCUAAGGAGAAGACUGCGGGUUCGAGUCCCGUACGGAACG [G9A G18C] | 0.643
GUUCCGUUAGCGUAAUGGUAACCCGUCUCCCUCCUAAGGAGAAGACUGCGGGUUCGAGUCCCGAACGGAACG [G9A G23C U64A] | ≤ 0.5
GUUCCGUUAGCUUUAUGGUAACGCGUCUCCGUCCUAAGGAGAAGACUGCGGGUUCGAGUCCCGUACGGUACG [G9A G12U A14U C31G A69U] | ≤ 0.5
GUUCCGUUAGCCUAAUGGUAACGCGUCUCCAUGCUAAGGAGAAGGCUGCGGGUUCGAGUCCCGUACUGAACG [G9A G12C C31A C33G A45G G67U] | ≤ 0.5
GUUCCGUUACCGUAAUGGUAACGCCUCUCCCUUCUAAGGAGAAGACUGCGGGUUCGAGUCCCGUACGGAACG [G9A G10C G25C C33U] | ≤ 0.5
GUUCCGUUAGCUUUAUGGUAACGCGUGUCCCUCCUAAGAAGAAGACUGCGGGUUCGAGUCCCGUACAGAACG [G9A G12U A14U C27G G39A G67A] | ≤ 0.5
GUUCCGUUAGCUUUAUGGUAACGCGUCUCCCUCAUAAGGAGAAGACUGCGGGUUCGAGUCCCGUCCGGAACG [G9A G12U A14U C34A A65C] | ≤ 0.5
GUUCCGUUAACGUAAUGGUAACGCAUCUCCGUCCUAAGGAGAAGACUGCGGAUUCGAGUCUCGUACGGAACG [G9A G10A G25A C31G G52A C61U] | ≤ 0.5
GUUCCGUUACUGUAAGGGUAACGCGUCUCCCUCCUAAGGAAAAGACUACGGGUUCGAGUCCCGUUCGGAACG [G9A G10C C11U U16G G41A G48A A65U] | ≤ 0.5
GUUCCGUUAGCCUAAUGGUAACGCGUCUCCAUGCUAAGGAGAAGGCUGCGGGUUCGAGUCCCGUAUGCAACG [G9A G12C C31A C33G A45G C66U G68C] | ≤ 0.5
GUUCCGUUAGCAUAAUGGUAACGCGUCUGCCUCCUAAGGAGAAGACUGCGGGUUCGAGUCCCGUUCGGAACG [G9A G12A C29G A65U] | ≤ 0.5
GUUCCGUUAGCGUAAUGAUAACGUGUCUCCCUCCUAAGGAGAAGACUGCGGGUUCGCGUCCCGUACGGAACG [G9A G18A C24U A57C] | ≤ 0.5
GUUCCGUUAGCCUCAUGGUAACGCGUCUCCCUCCUAAGGAGAAGACUGCCGGUUCGAGUCCCGUACGGAACG [G9A G12C A14C G50C] | 0.594
GUUCCGUUAGCGUAAUCGUAACGCGUCUCCCUCCUAAGGAGAAGACUGGGGGUUCGAGUCCCGUACGGAACG [G9A G17C C49G] | ≤ 0.5
GUUCCGUUAGCAUAAUGGUAACGCGUCUCCCUCCUAAGGAGAAGACUGCGGGUUCGAGUCCCGUACGGAACG [G9A G12A] | 0.927
GUUCCGUUAGCCUAAUGGUAACGCGUCUCCCUCCUAAGGAGAAGACUGCGGGUUCGAGUCCCGUACGGAACG [G9A G12C] | 0.943
GUUCCGUUAACGUAAUGGUAACGCGUCUCCCUCUUAAGGAGAAGACUGCGGGUUCGAGUCCCGUAUGGAACG [G9A G10A C34U C66U] | ≤ 0.5
GUUCCGUUAGCGUAAUGGUAACACGUCUCCCUCCUGAGGAGAAGACUGCGGGUUCGAGUCCCGUACGGAACG [G9A G23A A36G] | 0.652
GUUCCGUUAGCCAAAUGGUAACGCAUCUCGCUCCUAAGGAGAAGACUGCGGGUUCGAGUCCCGUAUGGAACG [G9A G12C U13A G25A C30G C66U] | ≤ 0.5

Variant | yeast fitness
GUUCCGUUAGCCAAAUGGUAACGCAUCUCGCUCCUAAGGAGAAGACUGCGGGUUCGAGUCCCGUAAGGAACG [G9A G12C U13A G25A C30G C66A] | ≤ 0.5
GUUCCGUUAGCGUAAUGGUAACCCGUCUCCCUCCUAAGCAGAAGACUGCGGGUUCGAGUCCCGUACGGAACG [G9A G23C G39C] | ≤ 0.5
GUUCCGUUAGCGUAAUGGUAACGCGUCUCCCUCCUAAGGAGAAGACUGCGGGUUCGAGUCCCGUAGGCAACG [G9A C66G G68C] | 0.571
GUUCCGUUAGCGUAAUGGUAACGCAUCUCCCUCCUAAGGAGAAGACUGCGGGUUCGAGUCACGUACGGAACG [G9A G25A C61A] | ≤ 0.5
GUUCCGUUAACGUAAUGGUAACGCGUCUCCGUCCUAAGGAGAAAACUGCGGGUUCGAGUCCCGUACGGAACG [G9A G10A C31G G44A] | ≤ 0.5
GUUCCGUUACCGUAAUGGUGACGCCUCUCCCUUCUAAGGAGAAGACUGCGGGUUCGAGUCCCGUACGGAACG [G9A G10C A20G G25C C33U] | ≤ 0.5
GUUCCGUUAGCCUAAUAGUAAGGCGUCUCUCUCGUAAGGAGAAGACUGCGGGUUCGAGGCCCGUACGGAUCG [G9A G12C G17A C22G C30U C34G U59G A70U] | ≤ 0.5
GUUCCGUUAGCCUAAUGGUAACGCGUCUCCAUGCUAAGGAGAAGGCUGCGGGUUCGAGUCCCGUACGGAACG [G9A G12C C31A C33G A45G] | 0.611
GUUCCGUUAAUGUAAUGGUAACGCGUCUCCCUCCUAAGGAGAAGACUGCGGGUUCGAGUCCCGUACGGAACG [G9A G10A C11U] | 0.668
GUUCCGUUAGCGUAAUCGUAACGCGUCUCCCUCCUAAGGAGAAGACUGCGGGUUCCAGUCCCGUACGGAACG [G9A G17C G56C] | 0.589
GUUCCGUUACCGUAAUGGUAACGCGUCUCCCUCCUAAGGAGAAGACUGCGGGUUCGAGUUCCGGACGGAACG [G9A G10C C60U U64G] | ≤ 0.5
GUUCCGUUAGCGUAAUGGUAACGCCGCUCCCUCCUAAGGAGAAGAGUGCGGGUUCGAGUCCCGUACGGAUCG [G9A G25C U26G C46G A70U] | ≤ 0.5
GUUCCGUUAGCUUUAUGGUAACGCGUCUCCCGCCUAAGGAGAAGACUGCGGGAUCGAGUCCCGUACGGAACG [G9A G12U A14U U32G U53A] | ≤ 0.5
GUUCCGUUAGCGUAAUGGUAACGCAUCUCCCUCCUAAGGCGAAGAUUGCGGGUUCGAGUCCCGUACGGAACG [G9A G25A A40C C46U] | 0.727
GUUCCGUUAGCGUAAUGGUAACGCCACUCUCUCCUAAGGAGAAGACUGCGGGUUCGAGUCCCGUACGGAACG [G9A G25C U26A C30U] | ≤ 0.5
GUUCCGUUAGCGUAAUCGUAACGCGUCUCCCUCCUAAGGAGAAGACUGCGGGUUCGAGUCCCGUACGGAACG [G9A G17C] | 0.668
GUUCCGUUAACGUAAUGGUAACGCGUCUCCCUCCUAAGGAGAAGACUGCGGGUUCGAGUUCCGUACGGCACG [G9A G10A C60U A69C] | 0.618
GUUCCGUUAGCGUAAUGGUAACGCCUCUCUCUCCUAAGGAGAAGACUGCGGGUUCGAGUCCCGUACGGAACG [G9A G25C C30U] | 0.679
GUUCCGUUAGCGUAAUGGUAACGCCUCUCCCUCCUAAGGAGAAGACUGCGGGUUCGAGUCCUGUACGGAACG [G9A G25C C62U] | 0.712

From the RNAGym collection of RNA variant scans (doi:10.1126/science.aae0568)
